Data as given in ChEMBL document CHEMBL3045051 (Med Chem Res, 2011).
Active and inactive are the calls of the source. No cut-off for these calls is given here.

Tests used:
[1] = tested on: Vesicular stomatitis virus; assay: Antiviral activity against Vesicular stomatitis virus infected Hela cells assessed as inhibition of virus-induced cytopathicity; format: functional, organism-based
Coxsackievirus B4 [2] = assay: Antiviral activity against Human coxsackievirus B4 infected VERO cells assessed as inhibition of virus-induced cytopathicity; format: functional, organism-based
Method in brief: (§1)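 Confluent monolayers (feline kidney Crandell, Vero, HEL or HeLa, as named for each virus) were infected with 100 CCID50 of virus and allowed to adsorb for 1 h. Unbound virus was then removed, and cultures were incubated with test compound in serial dilutions (200, 40, 8 … µM). Cytopathicity was scored once untreated infected controls reached complete cytopathic effect.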

[3] = tested on: Radical scavenging activity; assay: Antioxidant activity assessed as DPPH radical scavenging activity at 5 X 10^-5 M after 20 min; format: functional
Method in brief: (§2)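 Test compound was mixed with DPPH (0.05 and 0.1 mM) in ethanol. Absorbance at 517 nm was read after 20 and 60 min and compared with the NDGA standard, with ethanol as control. Each experiment was run at least in triplicate, and the SD of absorbance was <10% of the mean.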

[4] = tested on: Mammalian orthoreovirus 1; assay: Antiviral activity against Mammalian orthoreovirus 1 infected VERO cells assessed as inhibition of virus-induced cytopathicity; format: functional, organism-based; method in brief: as §1
[5] = Antioxidant activity assessed as inhibition of AAPH-induced lipid peroxidation at 1 X 10^-4 M; format: functional
Punta Toro virus = assay: Antiviral activity against Punta Toro virus infected Hela cells assessed as inhibition of virus-induced cytopathicity; format: functional, organism-based
[6] = tested on: Vesicular stomatitis virus; assay: Antiviral activity against Vesicular stomatitis virus infected HEL cells assessed as inhibition of virus-induced cytopathicity; format: functional, organism-based
Coxsackievirus B4 [7] = assay: Antiviral activity against Human coxsackievirus B4 infected human HeLa cells assessed as inhibition of virus-induced cytopathicity; format: functional, organism-based; method in brief: as §1
Human respirovirus 3 = assay: Antiviral activity against Human parainfluenza virus 3 infected Vero cells assessed as inhibition of virus-induced cytopathicity; format: functional, organism-based; method in brief: as §1
[8] = tested on: Radical scavenging activity; assay: Antioxidant activity assessed as DPPH radical scavenging activity at 1 X 10^-4 M after 60 min; format: functional; method in brief: as §2
Human alphaherpesvirus 2 = assay: Antiviral activity against Human herpesvirus 2 strain G infected human HEL cells assessed as inhibition of virus-induced cytopathicity; format: functional, organism-based; method in brief: as §1
Influenza A virus = assay: Antiviral activity against Unidentified Influenza A virus (H1N2) infected MDCK cells assessed as inhibition of virus-induced cytopathicity; format: functional, organism-based
Vaccinia virus = assay: Antiviral activity against Vaccinia virus infected human HEL cells assessed as inhibition of virus-induced cytopathicity; format: functional, organism-based; conditions: Orthopoxvirus vaccinia
[9] = tested on: Respiratory syncytial virus; assay: Antiviral activity against Respiratory syncytial virus infected human HeLa cells assessed as inhibition of virus-induced cytopathicity; format: functional, organism-based; method in brief: as §1
[10] = tested on: Radical scavenging activity; assay: Antioxidant activity assessed as DPPH radical scavenging activity at 5 X 10^-5 M after 60 min; format: functional; method in brief: as §2
[11] = target: T1, Seed linoleate 13S-lipoxygenase-1 (Glycine max) (UniProt P08170); assay: Inhibition of Glycine max (soybean) lipoxygenase using sodium linoleate as substrate at 1 X 10^-4
T1 sequence (whole entry): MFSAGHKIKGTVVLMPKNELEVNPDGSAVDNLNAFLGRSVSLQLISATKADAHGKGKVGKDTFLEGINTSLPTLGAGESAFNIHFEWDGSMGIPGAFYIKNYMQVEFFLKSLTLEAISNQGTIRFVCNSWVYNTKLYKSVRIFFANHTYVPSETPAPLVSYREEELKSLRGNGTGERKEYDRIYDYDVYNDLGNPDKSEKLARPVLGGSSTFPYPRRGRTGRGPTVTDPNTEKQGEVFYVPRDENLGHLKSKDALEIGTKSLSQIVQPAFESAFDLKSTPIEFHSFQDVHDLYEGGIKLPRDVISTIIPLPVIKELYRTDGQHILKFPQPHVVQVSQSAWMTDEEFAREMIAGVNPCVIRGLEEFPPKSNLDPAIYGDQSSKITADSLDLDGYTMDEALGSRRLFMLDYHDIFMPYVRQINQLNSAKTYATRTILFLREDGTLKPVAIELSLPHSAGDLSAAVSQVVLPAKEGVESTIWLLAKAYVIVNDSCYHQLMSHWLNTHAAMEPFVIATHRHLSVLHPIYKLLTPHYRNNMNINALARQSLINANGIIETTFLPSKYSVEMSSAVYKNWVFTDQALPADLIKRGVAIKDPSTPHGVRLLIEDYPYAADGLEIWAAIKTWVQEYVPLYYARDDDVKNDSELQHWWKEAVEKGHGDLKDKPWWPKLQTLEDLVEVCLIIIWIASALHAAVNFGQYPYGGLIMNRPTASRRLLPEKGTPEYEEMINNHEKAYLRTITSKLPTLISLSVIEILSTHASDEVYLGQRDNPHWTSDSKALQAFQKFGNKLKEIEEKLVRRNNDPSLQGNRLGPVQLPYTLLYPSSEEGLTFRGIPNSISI

Sindbis virus = assay: Antiviral activity against Sindbis virus infected Hela cells assessed as inhibition of virus-induced cytopathicity; format: functional, organism-based
[12] = Antioxidant activity assessed as inhibition of AAPH-induced lipid peroxidation at 1 X 10^-5 M; format: functional
Human alphaherpesvirus 1 = assay: Antiviral activity against […] 1 KOS infected in human HEL cells assessed as inhibition of virus-induced cytopathicity; format: functional, organism-based; method in brief: as §1
[13] = tested on: Radical scavenging activity; assay: Antioxidant activity assessed as DPPH radical scavenging activity at 1 X 10^-4 M after 20 min; format: functional; method in brief: as §2
Feline coronavirus = assay: Antiviral activity against Feline coronavirus infected feline kidney crandell cells assessed as inhibition of virus-induced cytopathicity; format: functional, organism-based; method in brief: as §1

Structure (SMILES) | Activity [1] | Activity (Coxsackievirus B4 [2]) | inhibition [3] | Activity [4] | inhibition [5] [%] | Activity (Punta Toro virus) | Activity [6] | Activity (Coxsackievirus B4 [7]) | Activity (Human respirovirus 3) | inhibition [8] | Activity (Human alphaherpesvirus 2) | Activity (Influenza A virus) | Activity (Influenza A virus; H1N1) | Activity (Vaccinia virus) | Activity [9] | inhibition [10] [%] | Activity (Sindbis virus) | Activity (Human alphaherpesvirus 1) | inhibition [13] | Activity (Feline coronavirus) | also measured
CC(C(=O)NCCc1ccccc1)c1cccc(C(OC(=O)NCCc2ccccc2)c2ccccc2)c1 (centres undefined) | inactive | inactive | 3.6% | inactive | 99 | inactive | inactive | inactive | inactive | 2.2% | inactive | inactive | inactive | inactive | inactive | 8.5 | inactive | inactive | inactive | inactive | inhibition [11]: 18.9%; inhibition [12]: 22.5%
Cc1c(C)c2c(c(C)c1O)CCC(C)(C(=O)O)O2 (centres undefined) | inactive | inactive | – | inactive | 63 | inactive | inactive | inactive | inactive | – | inactive | inactive | inactive | inactive | inactive | – | inactive | inactive | – | inactive | –
CC(C(=O)N1CCCC1)c1cccc(C(OC(=O)N2CCCC2)c2ccccc2)c1 (centres undefined) | inactive | inactive | 5.7% | inactive | 77.2 | inactive | inactive | inactive | inactive | 2.7% | inactive | inactive | inactive | inactive | inactive | 6.5 | inactive | inactive | 2.6% | inactive | inhibition [11]: 12.7%; inhibition [12]: 16.4%
CC(C(=O)N1CCCCC1)c1cccc(C(OC(=O)N2CCCCC2)c2ccccc2)c1 (centres undefined) | inactive | inactive | 8.6% | inactive | 97.4 | inactive | inactive | inactive | inactive | 4.3% | inactive | inactive | inactive | inactive | inactive | 10 | inactive | inactive | 1.7% | inactive | inhibition [11]: inactive; inhibition [12]: 25.5%
CC(Cc1ccc(O)c(O)c1)C(C)Cc1ccc(O)c(O)c1 (centres undefined) | inactive | inactive | 81% | inactive | – | inactive | inactive | inactive | inactive | 97% | inactive | inactive | inactive | inactive | inactive | 83 | inactive | inactive | 93% | inactive | –
CONC(=O)OC(c1ccccc1)c1cccc(C(C)C(=O)NOC)c1 (centres undefined) | inactive | inactive | inactive | inactive | 61 | inactive | inactive | inactive | inactive | 3.2% | inactive | inactive | inactive | inactive | inactive | 4.1 | inactive | inactive | 1.8% | inactive | inhibition [11]: 26.9%; inhibition [12]: 2.5%
CCONC(=O)OC(c1ccccc1)c1cccc(C(C)C(=O)NOCC)c1 (centres undefined) | inactive | inactive | 2.5% | inactive | 54.5 | inactive | inactive | inactive | inactive | 1.1% | inactive | inactive | inactive | inactive | inactive | 3.7 | inactive | inactive | 2.3% | inactive | inhibition [11]: 22.3%; inhibition [12]: inactive
CC(C(=O)NOCc1ccccc1)c1cccc(C(OC(=O)NOCc2ccccc2)c2ccccc2)c1 (centres undefined) | inactive | inactive | 3.4% | inactive | 99.3 | inactive | inactive | inactive | inactive | inactive | inactive | inactive | inactive | inactive | inactive | 5.6 | inactive | inactive | inactive | inactive | inhibition [11]: 40.8%; inhibition [12]: 49.2%
O=C(O)/C=C/c1ccc(O)c(O)c1 | inactive | inactive | – | inactive | – | inactive | inactive | inactive | inactive | – | inactive | inactive | inactive | inactive | inactive | – | inactive | inactive | – | inactive | –
CC(C(=O)NC1CCCCC1)c1cccc(C(OC(=O)NC2CCCCC2)c2ccccc2)c1 (centres undefined) | inactive | inactive | 2% | inactive | 96.1 | inactive | inactive | inactive | inactive | inactive | inactive | inactive | inactive | inactive | inactive | 3.1 | inactive | inactive | inactive | inactive | inhibition [11]: 22.7%; inhibition [12]: 5.4%
